Drawing on ChEMBL document CHEMBL1143988, “11-(pyridinylphenyl)steroids--a new class of mixed-profile progesterone agonists/antagonists” (Bioorg Med Chem, 2008), this text covers IC50, Efficacy and EC50 for 23 molecules.

What all share (type): functional, cell-based
Assay [1] concerns the target T1, Progesterone receptor (Homo sapiens, UniProt P06401).
T1 sequence (P06401 whole entry): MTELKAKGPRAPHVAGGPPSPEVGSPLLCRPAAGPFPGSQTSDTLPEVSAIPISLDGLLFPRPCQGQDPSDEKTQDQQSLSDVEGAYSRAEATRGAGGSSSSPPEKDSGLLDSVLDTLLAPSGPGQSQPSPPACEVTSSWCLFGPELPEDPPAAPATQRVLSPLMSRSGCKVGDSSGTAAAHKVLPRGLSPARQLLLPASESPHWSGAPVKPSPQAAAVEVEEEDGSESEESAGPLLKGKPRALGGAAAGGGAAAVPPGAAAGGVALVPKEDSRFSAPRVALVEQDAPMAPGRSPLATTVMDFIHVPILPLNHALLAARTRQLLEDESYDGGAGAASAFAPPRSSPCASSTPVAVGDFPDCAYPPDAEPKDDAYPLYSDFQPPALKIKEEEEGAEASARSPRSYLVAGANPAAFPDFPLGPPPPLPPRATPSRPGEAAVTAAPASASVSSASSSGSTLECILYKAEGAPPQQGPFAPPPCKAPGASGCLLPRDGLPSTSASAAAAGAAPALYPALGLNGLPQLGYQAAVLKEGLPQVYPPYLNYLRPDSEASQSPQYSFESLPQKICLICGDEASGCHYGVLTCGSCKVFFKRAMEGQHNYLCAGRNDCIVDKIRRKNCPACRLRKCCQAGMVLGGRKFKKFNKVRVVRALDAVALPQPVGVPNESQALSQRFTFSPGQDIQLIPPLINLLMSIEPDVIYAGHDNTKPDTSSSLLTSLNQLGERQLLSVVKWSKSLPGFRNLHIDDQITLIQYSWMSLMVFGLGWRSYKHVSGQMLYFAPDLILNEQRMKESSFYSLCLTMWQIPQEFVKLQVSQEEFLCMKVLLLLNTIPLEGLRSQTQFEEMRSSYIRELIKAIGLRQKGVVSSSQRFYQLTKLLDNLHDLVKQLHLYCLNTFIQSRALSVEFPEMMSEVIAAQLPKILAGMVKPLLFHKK
The assay is described as follows: (§1) Antagonist activity at human PRB expressed in CHO cells assessed as inhibition of Org 2058 induced-transactivation relative to Org 31710. The method in brief: (§2)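 PR-B-mediated luciferase transactivation antagonist mode, run in the same setting as the agonist assay, with 0.1 nM Org 2058 as inducer; IC50 taken from inhibition of luciferase induction. Efficacy given relative to the antagonist Org 31710, whose effect is set to 100%.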

In assay [2] the target is T2, Progesterone receptor (Homo sapiens) (UniProt P06401).
T2 sequence (whole entry): T1 sequence (P06401 whole entry)
In words: Agonist activity at human PRB expressed in CHO cells relative to Org 2058.

Assay [3] concerns the target T1, Progesterone receptor. In words: Antagonist activity at human PRB expressed in CHO cells assessed as inhibition of Org 2058 induced-transactivation. In short, it runs like this: as §2
Assay [4] addresses T2, Progesterone receptor (Homo sapiens). The assay is described as §1. The method in brief: as §2
Assay [5] concerns the target T1, Progesterone receptor. In words: Agonist activity at human PRB expressed in CHO cells.

Consider `CN(C)c1ccc([C@H]2C[C@@]3(C)[C@@H](CC[C@@]34CCCC4=O)[C@@H]3CCC4=CC(=O)CCC4=C32)cc1`, for which, on Progesterone receptor [1], the IC50 was determined as 0.2 nM.

On to `C[C@]12C[C@H](c3ccc(-c4cccnc4)cc3)C3=C4CCC(=O)C=C4CC[C@H]3[C@@H]1CC[C@]2(C)C(=O)C1CC1`, for which the Efficacy is 38% in assay [2] and 58% in assay [4]. In addition, the IC50 at Progesterone receptor [3] worked out at 0.13 nM.

Regarding `C[C@@H]1C[C@H]2[C@@H]3CCC4=CC(=O)CCC4=C3[C@@H](c3ccc(-c4ccccn4)cc3)C[C@]2(C)[C@H]1C(=O)C1CC1`, the Efficacy in assay [2] was 49%; in assay [4] it was 33%. Moreover, the IC50 on Progesterone receptor [3] turned out to be 14.8 nM.

On to `COc1ccc(-c2ccc([C@H]3C[C@@]4(C)[C@@H](C[C@@H](C)[C@@H]4C(=O)C4CC4)[C@@H]4CCC5=CC(=O)CCC5=C43)cc2)cn1`, for which the Efficacy in assay [2] is 42%; in assay [4] it was 59%. In addition, the IC50 at Progesterone receptor [3] worked out at 0.63 nM.

In the case of `C[C@@H]1C[C@H]2[C@@H]3CCC4=CC(=O)CCC4=C3[C@@H](c3ccc(-c4cnc5ccccc5c4)cc3)C[C@]2(C)[C@H]1C(=O)C1CC1`, the results for the Efficacy in assay [2] and in assay [4] were 50% and 24%, respectively. The IC50 on Progesterone receptor [3] is 3.14 nM.

For the molecule `C[C@@H]1C[C@H]2[C@@H]3CCC4=CC(=O)CCC4=C3[C@@H](c3ccc(-c4ccc(Cl)nc4)cc3)C[C@]2(C)[C@H]1C(=O)C1CC1`, the Efficacy in assay [2] worked out at 47%; in assay [4], 43%. The half-inhibitory concentration (IC50) on Progesterone receptor [3] was found to be 0.47 nM.

Consider `C=C1CCO[C@]12CC[C@H]1[C@@H]3CCC4=CC(=O)CCC4[C@H]3[C@@H](c3ccc(N(C)C)cc3)C[C@@]12C` (stereo partly drawn), for which the IC50 on Progesterone receptor [1] is 0.2 nM.

In the case of `CC[C@@H]1C[C@H]2[C@@H]3CCC4=CC(=O)CCC4=C3[C@@H](c3ccc(-c4cccnc4)cc3)C[C@]2(C)[C@H]1C(=O)C1CC1`, the figures for the Efficacy in assay [2] and in assay [4] were 34% and 53%, respectively. Also, the IC50 on Progesterone receptor [3] was determined as 0.6 nM.

In turn, `COC[C@]1(OC)CC[C@H]2[C@@H]3CCC4=CC(=O)CCC4=C3[C@@H](c3ccc(/C=N/O)cc3)C[C@@]21C` [ASOPRISNIL] yielded an EC50 on Progesterone receptor [5] greater than 100 nM. Further, on Progesterone receptor [3], the IC50 stood at 0.2 nM. Further, the Efficacy in assay [4] was found to be 97%.

Turning to `CC[C@@H]1C[C@H]2[C@@H]3CCC4=CC(=O)CCC4=C3[C@@H](c3ccc(-c4ccc(OC)nc4)cc3)C[C@]2(C)[C@H]1C(=O)C1CC1`, the Efficacy in assay [2] came out at 42%; in assay [4], 52%. For the same molecule, the IC50 at Progesterone receptor [3] stood at 7.89 nM.

Consider `C=C[C@@H]1C[C@H]2[C@@H]3CCC4=CC(=O)CCC4=C3[C@@H](c3ccc(-c4cccnc4)cc3)C[C@]2(C)[C@H]1C(=O)C1CC1`, for which the Efficacy in assay [2] is 47%; in assay [4] it was 38%. Besides, the IC50 at Progesterone receptor [3] worked out at 0.61 nM.

As to `COc1ccc(-c2ccc([C@H]3C[C@@]4(C)[C@@H](CCC45CCCC5=O)[C@@H]4CCC5=CC(=O)CCC5=C43)cc2)cn1` (stereo partly drawn), a half-maximal response on Progesterone receptor [5] (EC50) required 0.15 nM. Also, the Efficacy was 20% in assay [2] and 62% in assay [4]. Moreover, on Progesterone receptor [3], the IC50 amounted to 0.55 nM.

Turning to `C[C@@H]1C[C@H]2[C@@H]3CCC4=CC(=O)CCC4=C3[C@@H](c3ccc(-c4ncccn4)cc3)C[C@]2(C)[C@H]1C(=O)C1CC1`, the Efficacy in assay [2] was 52%; in assay [4] it was greater than 27%. Besides, the IC50 on Progesterone receptor [3] was determined as 3.25 nM.

Molecule `C[C@@H]1C[C@H]2[C@@H]3CCC4=CC(=O)CCC4=C3[C@@H](c3ccc(-c4ccnnc4)cc3)C[C@]2(C)[C@H]1C(=O)C1CC1` returned an EC50 on Progesterone receptor [5] of 0.36 nM. The Efficacy turned out to be 51% in assay [2] and 37% in assay [4]. At Progesterone receptor [3], the IC50 amounted to 3.64 nM.

In the case of `C[C@@H]1C[C@H]2[C@@H]3CCC4=CC(=O)CCC4=C3[C@@H](c3ccc(-c4ccc(F)nc4)cc3)C[C@]2(C)[C@H]1C(=O)C1CC1`, the Efficacy in assay [2] was found to be 51%; in assay [4] it was 50%. Besides, at Progesterone receptor [3], the IC50 came to 8.48 nM.

For the molecule `C=C[C@@H]1C[C@H]2[C@@H]3CCC4=CC(=O)CCC4=C3[C@@H](c3ccc(-c4ccc(OC)nc4)cc3)C[C@]2(C)[C@H]1C(=O)C1CC1`, the Efficacy in assay [2] worked out at 41%; in assay [4], 45%. For the same molecule, on Progesterone receptor [3], the IC50 was found to be 0.98 nM.

Turning to `C[C@@H]1C[C@H]2[C@@H]3CCC4=CC(=O)CCC4=C3[C@@H](c3ccc(-c4ccncc4)cc3)C[C@]2(C)[C@H]1C(=O)C1CC1`, the Efficacy was found to be 56% in assay [2] and 27% in assay [4]. Moreover, the IC50 at Progesterone receptor [3] amounted to 2.5 nM.

As to `C[C@@H]1C[C@H]2[C@@H]3CCC4=CC(=O)CCC4=C3[C@@H](c3ccc(-c4cnccn4)cc3)C[C@]2(C)[C@H]1C(=O)C1CC1`, the Efficacy in assay [2] worked out at 54%; in assay [4], 35%. For the same molecule, the concentration for half-maximal inhibition (IC50) on Progesterone receptor [3] turned out to be 1.3 nM.

In turn, `CC(=O)O[C@]1(C(C)=O)CC[C@H]2[C@@H]3CCC4=CC(=O)CCC4=C3[C@@H](c3ccc(N(C)C)cc3)C[C@@]21C` [ULIPRISTAL ACETATE] came in with an EC50 on Progesterone receptor [5] greater than 100 nM. Also, the half-inhibitory concentration (IC50) at Progesterone receptor [3] was found to be 0.2 nM. Further, in assay [4], the Efficacy was found to be 100%.

As to `C[C@@H]1C[C@H]2[C@@H]3CCC4=CC(=O)CCC4=C3[C@@H](c3ccc(-c4cccnc4)cc3)C[C@]2(C)[C@H]1C(=O)C1CC1`, the Efficacy in assay [2] worked out at 49%; in assay [4], 46%. Moreover, the IC50 at Progesterone receptor [3] turned out to be 0.27 nM.

As for `C[C@]12C[C@H](c3ccc(-c4cccnc4)cc3)C3=C4CCC(=O)C=C4CC[C@H]3[C@@H]1CC[C@@H]2C(=O)C1CC1`, the Efficacy stood at 36% in assay [2] and 66% in assay [4]. At Progesterone receptor [3], the IC50 is 0.75 nM.

With `C[C@]12C[C@H](c3ccc(-c4cccnc4)cc3)C3=C4CCC(=O)C=C4CC[C@H]3[C@@H]1CCC21CCCC1=O` (stereo partly drawn), on Progesterone receptor [5], the EC50 was 0.29 nM. For the same molecule, the figures for the Efficacy in assay [2] and in assay [4] were 17% and 71%, respectively. For the same molecule, on Progesterone receptor [3], the IC50 came out at 0.33 nM.

As for `COc1ccc(-c2ccc([C@H]3C[C@]4(C)[C@@H](C(=O)C5CC5)CC[C@H]4[C@@H]4CCC5=CC(=O)CCC5=C43)cc2)cn1`, the Efficacy was determined as 28% in assay [2] and 57% in assay [4]. Further, at Progesterone receptor [3], the half-maximal inhibitory concentration (IC50) worked out at 0.43 nM.
